Results published in paper PMC4059272 (Journal of Medicinal Chemistry, 2014).

Legend:
MCF-7:WS8 cells [1] = assay: DNA quantification growth assay, compounds alone; assay type: cell-based, human; settings: for estrogenic properties on cell growth: MCF-7:WS8, compounds alone, concentration range 10^–12–10^–6 M
pS2 gene = assay: RT-PCR of estrogen-responsive gene pS2 in MCF-7:WS8 cells; assay type: cell-based, human; settings: MCF-7:WS8, 48 h; E2 at 10^–10 M, other compounds at 10^–6 M
How it was run: (§1)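 MCF-7:WS8 cells kept in phenol-red RPMI 1640 with 10% FBS, glutamine, nonessential amino acids and 6 ng/mL insulin at 37 °C, 5% CO2. Cells were estrogen-starved 3 days, seeded at 300 000 cells/well the day before, and treated 48 h. RNA was taken in Trizol and run as SYBR green real-time PCR with 36B4 as reference.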

GREB1 gene = assay: RT-PCR of estrogen-responsive gene GREB1 in MCF-7:WS8 cells; assay type: cell-based, human; settings: MCF-7:WS8, 48 h; E2 at 10^–10 M, other compounds at 10^–6 M
How it was run: as §1

prolactin gene (Prl) = assay: RT-PCR of prolactin; assay type: cell-based, rat; settings: GH3 cells, top concentration of 10^–6 M, with 1 nM E2
ERα = target: T1, ERα (Homo sapiens, UniProt P03372); assay: Immunoblotting of ERα protein levels in MCF-7:WS8 cells; assay type: cell-based; settings: for regulation of ERα protein levels: MCF-7:WS8, 24 h treatment
T1 sequence (P03372 1-595): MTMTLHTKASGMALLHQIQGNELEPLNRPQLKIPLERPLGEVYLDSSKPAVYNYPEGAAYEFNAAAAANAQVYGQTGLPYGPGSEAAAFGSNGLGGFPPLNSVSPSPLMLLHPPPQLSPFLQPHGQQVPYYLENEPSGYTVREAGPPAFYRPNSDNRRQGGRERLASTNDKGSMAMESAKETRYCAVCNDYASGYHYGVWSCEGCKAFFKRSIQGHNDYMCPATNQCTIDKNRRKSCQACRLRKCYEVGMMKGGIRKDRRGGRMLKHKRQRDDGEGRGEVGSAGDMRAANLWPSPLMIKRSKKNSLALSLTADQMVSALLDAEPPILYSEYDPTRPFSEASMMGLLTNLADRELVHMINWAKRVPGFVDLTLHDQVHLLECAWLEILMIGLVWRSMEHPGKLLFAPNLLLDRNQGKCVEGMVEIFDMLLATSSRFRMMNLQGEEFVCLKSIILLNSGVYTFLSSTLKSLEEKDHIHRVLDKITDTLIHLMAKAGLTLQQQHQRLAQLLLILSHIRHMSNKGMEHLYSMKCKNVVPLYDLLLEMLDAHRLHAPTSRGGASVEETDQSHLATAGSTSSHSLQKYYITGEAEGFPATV

PgR gene = assay: RT-PCR of estrogen-responsive gene PgR in MCF-7:WS8 cells; assay type: cell-based, human; settings: MCF-7:WS8, 48 h; E2 at 10^–10 M, other compounds at 10^–6 M
How it was run: as §1

MCF-7:WS8 cells [2] = assay: DNA based growth assay, combination treatments with 10^–10 M E2; assay type: cell-based, human; settings: for inhibition of 10^–10 M E2-induced growth: MCF-7:WS8, at 10^–6 M

| Structure (SMILES) | estrogenic properties on cell growth (MCF-7:WS8 cells [1]) | effect on pS2 mRNA expression (pS2 gene) | effect on GREB1 mRNA expression (GREB1 gene) | inhibition of 1 nM E2-induced Prl gene up-regulation (prolactin gene (Prl)) | regulation of ERα protein levels (ERα) | effect on PgR mRNA expression (PgR gene) | inhibition of 10^–10 M E2-induced growth (MCF-7:WS8 cells [2]) | partial agonist growth level, % max of E2 curve (MCF-7:WS8 cells [1]; MCF-7:WS8, over the range 10^–12–10^–9 M) [%] | reduction (down-regulation) of ERα level by densitometry (ERα; MCF-7:WS8, 24 h, E2 at 1 nM) | inhibition of E2-stimulated cell growth at top concentration (MCF-7:WS8 cells [2]; MCF-7:WS8, 10^–6 M compound with 10^–10 M E2) |
| --- | --- | --- | --- | --- | --- | --- | --- | --- | --- | --- |
| CNCCOc1ccc(C2=C(c3ccccc3)CCCc3cc(O)ccc32)cc1 [ZFREndox, 9-(4-(2-(Methylamino)ethoxy)phenyl)-8-phenyl-6,7-dihydro-5H-benzocyclohepten-3-ol] | no estrogenic properties | no significant effect | no significant effect | completely inhibit |  |  |  |  |  |  |
| CCC(=C(c1ccc(O)cc1)c1ccc(O)cc1)c1ccc(O)cc1 [3OHTPE] |  | partial estrogenic effect | partial estrogenic effect |  | up-regulated the protein levels | partial estrogenic effect |  |  |  |  |
| CCC(=C(c1ccc(O)cc1)c1ccc(OCCN(C)C)cc1)c1ccccc1 [4OHT, 4-hydroxytamoxifen] | no estrogenic properties | no significant effect | no significant effect | completely inhibit |  |  | completely |  |  |  |
| CN(C)CCOc1ccc2c(c1)CCCC(c1ccccc1)=C2c1ccc(O)cc1 [EFR4OHT] |  | induce expression | induce expression |  |  | induce expression |  |  |  |  |
| CCOc1ccc2c(c1)CCCC(c1ccccc1)=C2c1ccc(OCCN(C)C)cc1 [ZFR4OHT] | no estrogenic properties | no significant effect | no significant effect | completely inhibit |  |  |  |  |  |  |
| CCC(=C(c1ccc(O)cc1)c1ccc(O)cc1)c1ccccc1 [BPTPE] |  | partial estrogenic effect | partial estrogenic effect |  | up-regulated the protein levels | partial estrogenic effect |  | 50 |  |  |
| CC/C(=C(\c1ccc(O)cc1)c1ccc(OCCNC)cc1)c1ccccc1 [Endoxifen, 4-hydroxy-N-desmethyltamoxifen] | no estrogenic properties |  |  |  | up-regulation |  | completely |  |  |  |
| C[C@]12CC[C@@H]3c4ccc(O)cc4C[C@@H](CCCCCCCCC[S+]([O-])CCCC(F)(F)C(F)(F)F)[C@H]3[C@@H]1CC[C@@H]2O (stereo partly drawn) [Fulvestrant] |  |  |  |  |  |  |  |  | more than 90% |  |
| C[C@]12CC[C@@H]3c4ccc(O)cc4CC[C@H]3[C@@H]1CC[C@@H]2O [E2, 17β-estradiol] |  | induced expression | induced expression |  |  | induced expression |  |  |  |  |
| CNCCOc1ccc2c(c1)CCCC(c1ccccc1)=C2c1ccc(O)cc1 [EFREndox, 4-(3-(2-(Methylamino)ethoxy)-8-phenyl-6,7-dihydro-5H-benzocyclohepten-9-yl)phenol] |  | induce expression | induce expression |  |  | induce expression |  |  |  | about 10% |
